High-throughput results from PubChem.
Mdm2-MdmX inh – inhibitors of human Mdm2-MdmX association, primary screen, cell-based, luminescence, split luciferase, SaOS-2, uHTS | Protein Mdm4 (Homo sapiens) + E3 ubiquitin-protein ligase Mdm2 (Homo sapiens), … | SaOS-2 split-luciferase Mdm2/MdmX complementation | inhibition, % at 8 µM | 330,000 tested, 3% active;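 active = inhibition of at least 50% at 8 µM in the primary screen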
Target sequence (O15151 whole entry, looked up): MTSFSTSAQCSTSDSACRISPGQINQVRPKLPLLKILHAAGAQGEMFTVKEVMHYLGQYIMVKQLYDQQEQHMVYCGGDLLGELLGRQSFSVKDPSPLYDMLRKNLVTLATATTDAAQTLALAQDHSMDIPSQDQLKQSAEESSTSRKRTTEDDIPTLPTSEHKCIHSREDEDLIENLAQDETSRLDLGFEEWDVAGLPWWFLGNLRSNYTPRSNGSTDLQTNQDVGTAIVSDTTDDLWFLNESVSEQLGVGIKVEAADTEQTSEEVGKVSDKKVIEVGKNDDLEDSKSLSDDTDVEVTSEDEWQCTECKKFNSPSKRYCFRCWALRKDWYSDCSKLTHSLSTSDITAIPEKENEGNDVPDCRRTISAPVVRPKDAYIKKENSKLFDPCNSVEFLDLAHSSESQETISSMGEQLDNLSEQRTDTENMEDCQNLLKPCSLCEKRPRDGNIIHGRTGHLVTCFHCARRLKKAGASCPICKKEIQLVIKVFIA
Target sequence (Q00987 whole entry, looked up): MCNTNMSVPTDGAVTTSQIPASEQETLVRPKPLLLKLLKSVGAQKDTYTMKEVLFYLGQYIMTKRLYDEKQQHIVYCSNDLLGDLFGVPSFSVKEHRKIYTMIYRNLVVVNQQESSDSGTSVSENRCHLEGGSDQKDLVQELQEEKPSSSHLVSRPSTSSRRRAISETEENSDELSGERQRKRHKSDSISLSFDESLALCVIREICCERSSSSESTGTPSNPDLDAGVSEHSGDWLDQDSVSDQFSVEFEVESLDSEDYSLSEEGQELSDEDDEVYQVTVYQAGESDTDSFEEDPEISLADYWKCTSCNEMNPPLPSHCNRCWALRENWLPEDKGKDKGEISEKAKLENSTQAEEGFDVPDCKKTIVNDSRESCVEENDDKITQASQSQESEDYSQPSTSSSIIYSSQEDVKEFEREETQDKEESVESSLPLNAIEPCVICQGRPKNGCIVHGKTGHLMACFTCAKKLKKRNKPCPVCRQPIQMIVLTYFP
CSC inhib – cancer stem cell viability inhibitors, primary screen, luminescence; cancer stem cell-like cells viability; inhibition, % at 7.5 µM; 300,000 tested, 1.1% active; AID 2717, 2010; in the data active = inhibition above about 75%; inconclusive = no clear call, values can overlap the other calls; tested in HMLE shEcad cells
T cruzi repl – inhibitors of intracellular T. cruzi growth, primary screen, luminescence, NIH3T3 host cells | T. cruzi beta-gal in NIH3T3, 90 h | inhibition, % (test concentration not listed) | 300,000 tested, 1.4% active;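 active = mean inhibition across valid replicates above about 55%, limit read from the data; inconclusive = mean below that limit but half or more replicates reach it; inactive = mean below it, under half of replicates reach it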;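 note: signal also drops with host cell toxicity which is not excluded here; 0% = plate median of DMSO wells and 100% = zero luminescence signal; higher percent means less beta-gal luminescence so fewer parasites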
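Test system: β-gal T. cruzi (Tulahuen C4) inside NIH/3T3 cells / Quantity: 5,000 cells/well / Measured by: luminescence from GalScreen with 0.05% NP40, read after 60 min / Medium: DMEM plus 2% FBS / Measure: parasite load inhibition, % / Reagent: Tulahuen C4 trypomastigotes, 5000/well / Schedule: co-culture of at least 90 h after 3 h attachment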
Beta cell apopt – inhibitors of cytokine-induced beta cell apoptosis, primary screen, luminescence; protection from apoptosis, % (test concentration not listed); INS-1E cytokine-induced death, ATP luminescence, 48 h; percent of positive-control rescue, neutral wells zero; 300,000 tested, 0.8% active;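 active = Every replicate reaches about 75%, or at least half do and their mean reaches it too, limit read from the data; inconclusive = At least half of replicates reach the limit but their mean does not; inactive = Under half of replicates reach the limit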;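 note: 0% = cytokine-treated negative control wells and 100% = positive control rescue; higher means more ATP so stronger rescue from cytokine killing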
NLRP3 yeast inh – NALP3 inflammasome inhibitors in reconstituted yeast, primary screen, luminescence, uHTS; Yeast reconstituted NLRP3/ASC/caspase-1, beta-gal luminescence, 24 h; inhibition, % at 10 µM; 330,000 tested, 0.39% active;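 active = inhibition of 50% or more; inactive = inhibition below 50%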;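 note: plate controls were induced DMSO wells for no effect and uninduced yeast grown without galactose for full effect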
Calb FLC – C. albicans growth inhibition with fluconazole, primary screen, CaCi-2 strain, Alamar Blue fluorescence. C. albicans CaCi-2 (fluconazole-resistant clinical isolate) + fluconazole, 48 h. 300,000 tested, 0.57% active. AID 1979, 2009. growth inhibition, % (test concentration not listed);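 active = growth inhibition above about 58% in most replicates, limit read from the data, passing the limit was not always enough; inconclusive = exactly half the replicates above a set limit; inactive = most replicates below a set limit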;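 note: all wells also contain fluconazole at 8 µg/ml as a sub-toxic cotreatment; 0% = median of DMSO wells and 100% = median of geldanamycin control wells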
NALP3 confirm – NALP3 inhibitors retested in yeast, confirmation, luminescence, single concentration; shares compounds with NLRP3 yeast inh; yeast expressing human NALP3; inhibition, % at 10 µM; 1,300 tested, 81% active; in the data active = inhibition above about 48%
Casp1 ASC ctr – CASP1-PYCARD signaling inhibition in yeast, confirmatory test, counterassay for NLRP3 inhibitor program, one-dose; shares compounds with NLRP3 yeast inh; yeast expressing Caspase-1-ASC, luminescence counter screen; inhibition, % at 10 µM; 1,000 tested, 66% active
NALP3 yeast rt – NALP3 inhibitors in yeast, repeat test, confirmation, luminescence, single concentration, retest; shares compounds with NLRP3 yeast inh; yeast expressing human NALP3, luminescence read-out; inhibition, % at 10 µM; 1,000 tested, 53% active; AID 488794, 2010
Starred values were filed as active, the others as inactive; ? = inconclusive; . = not tested or not shown. Shown are actives, neighbours in structure and some others; about 5.3% of the full set was active somewhere. Cut-off read from the data, not from the text of the source, unless noted: active = inhibition above about 50%; inactive = the rest.

SMILES | Mdm2-MdmX inh | CSC inhib | T cruzi repl | Beta cell apopt | NLRP3 yeast inh | Calb FLC | NALP3 confirm | Casp1 ASC ctr | NALP3 yeast rt
Cc1ccc(Cn2ncc3c(N4CCN(c5ccccc5C)CC4)ncnc32)cc1 | 38 | 48 | 59* | 2 | 19 | 10 | . | . | .
CC(C)(C)C1CCc2[nH]c3ccccc3c(=O)c2C1 (stereo not given) | 4 | 13 | 59* | 10 | 72* | 23 | 94* | 72* | 77*
CC(=O)c1sc(-c2ccc(F)cc2)cc1NS(=O)(=O)c1ccc(C)cc1 | 34 | 1 | -11 | -6 | 24 | -3 | . | . | .
Cn1c(COc2ccccc2O)[n+](C)c2ccccc21 | -27 | 2 | -1 | -1 | 1 | 15 | . | . | .
O=C(Nc1cccc(Cl)c1)c1cnn2cccnc12 | -52 | 6 | -25 | 2 | 53* | 7 | 79* | 43 | 56*
Cc1ccc(C(=O)Cn2cnc3ccccc3c2=O)cc1 | -40 | -24 | . | -5 | 52* | 6 | 64* | 34 | 46
O=C(CSc1nnnn1-c1ccc(Cl)cc1)N1CCc2ccccc2C1 | -9 | . | 8 | -3 | 56* | -4 | 70* | 78* | 85*
CC(=O)n1cc([C@@H]2C=C(C(=O)NCc3ccccc3)O[C@H](OCCCCO)C2)c2ccccc21 | 18 | -20 | 17 | . | 89* | 7 | 40 | 5 | 23
O=C1NCC2=C1C(c1ccc(Br)cc1)Nc1ccccc1N2 (stereo not given) | 2 | -8 | -9 | -5 | 52* | 9 | 63* | 41 | 33
COc1ccc(N(C(=O)Cc2cccs2)C(C(=O)NC2CCCC2)c2ccncc2)cc1 (stereo not given) | 4 | -14 | 17 | -3 | 18 | -2 | . | . | .
Cc1ccc(OC(=O)c2ccc(C)c(C)c2)cn1 | 23 | 11 | -9 | 0 | 54* | 2 | 54* | 75* | 45
COc1cccc(NC(=O)c2cnc(SC)nc2)c1 | -12 | -4 | -13 | 2 | 69* | -1 | 72* | 68* | 58*
COc1ccc2nc(SCC(=O)NC3CCCC3)c(C)cc2c1 | 47 | 74 | 14 | 3 | 58* | -20 | 71* | 53* | 49
OC(CN1C2=NCCN2c2ccccc21)c1ccc2c(c1)OCO2 (stereo not given) | -7 | -8 | 9 | -1 | 57* | -3 | 82* | 45 | 40
O=C(Nc1ccc(Nc2ccccc2)cc1)c1ccco1 | -75 | 9 | -21 | 5 | 75* | 1 | 70* | 79* | 75*
Cc1ccccc1Cn1nnc2c1C(=O)c1ccccc1C2=O | 36 | 44 | 53 | . | 0 | -16 | . | . | .
COc1ccc(C(=O)NC(=S)Nc2ccc(S(=O)(=O)Nc3cc(OC)ncn3)cc2)cc1 | -12 | -5 | -10 | 3 | 5 | 0 | . | . | .
O=C1c2cccc3c(Nc4ccccc4Cl)c([N+](=O)[O-])cc(c23)C(=O)N1CCO | 22 | 0 | 59* | 9 | 54* | 0 | 71* | 56* | 56*
COc1ccc(CCN2CC(C(=O)NCc3cc(C(C)C)no3)CCC2=O)cc1 (stereo not given) | -2 | . | -7 | . | 11 | 1 | . | . | .
NC(=O)C1CCN(C(=O)c2cc(-c3ccc(Cl)cc3)nc3ccccc23)CC1 | 7 | -4 | . | -3 | 19 | . | . | . | .
Cc1c(-n2c(CN3C(=O)c4ccccc4C3=O)nc3ccccc3c2=O)c(=O)n(-c2ccccc2)n1C | 28 | 11 | -3 | -4 | 1 | -4 | . | . | .
O=C(OCN1C(=O)C(=O)c2ccccc21)c1ccc(Cl)cc1 | 7 | -4 | -6 | -5 | 11 | -1 | . | . | .
COc1ccc(S(=O)(=O)N(CC(C)C)CC(C)C)c2cccnc12 | 17 | . | -4 | . | 4 | 0 | . | . | .
CCOC(=O)N1CCN(C(=O)c2ccccc2NC(=O)c2ccccc2Cl)CC1 | -1 | -1 | 3 | -5 | 2 | -11 | . | . | .
CN(Cc1ccco1)Cc1ccc(O)c2ncccc12 | 18 | -4 | . | 1 | 25 | . | . | . | .
SMILES | Mdm2-MdmX inh | CSC inhib | T cruzi repl | Beta cell apopt | NLRP3 yeast inh | Calb FLC | NALP3 confirm | Casp1 ASC ctr | NALP3 yeast rt
CCOC(=O)c1ccccc1NC(=O)CC1SC(=NC)N(C)C1=O (stereo not given) | 15 | 4 | -27 | -3 | 0 | 31 | . | . | .
COc1ccc(S(=O)(=O)Nc2ccc(Cc3ccncc3)cc2)cc1OC | 11 | -6 | -8 | 44 | 20 | 0 | . | . | .
C#C[C@]1(O)CC[C@H]2[C@@H]3CCc4cc(O)ccc4[C@H]3CC[C@@]21C | 42 | 44 | -1 | -13 | 55* | . | 68* | 51* | 44
C=C(CC[C@@H](O)C(C)(C)O)[C@H]1CC[C@]2(C)[C@@H]1CCC1[C@@]3(C)CC[C@H](O)C(C)(C)C3CC[C@]12C (stereo not given in full) | 28 | ? | . | -2 | 58* | . | 50 | 46 | 33
CC(C(=O)c1ccc(-c2ccccc2)cc1)[n+]1ccccc1 (stereo not given) | 6 | 15 | -1 | 22 | 24 | 4 | . | . | .
Cc1sc2nc(-c3cccs3)oc(=O)c2c1C | -4 | 6 | -14 | 0 | -7 | -1 | . | . | .
CCSc1nc2sc3c(c2c(=O)n1-c1ccccc1)CCN(C)C3 | 5 | . | 48 | . | 51* | 28 | 66* | 48 | 46
COc1ccc(C(=O)c2oc3ccc(OC)cc3c2NC(C)=O)cc1 | 15 | -7 | 6 | -5 | 26 | ? | . | . | .
COC(=O)CNc1cc(S(=O)(=O)N2CCCCC2)ccc1Oc1ccc(C(=O)OC)cc1 | 3 | 5 | 16 | 0 | 66* | 9 | 70* | 39 | 29
CCOC(=O)c1sc(=NC(=O)c2ccccc2)n(C)c1C | -295 | -9 | 10 | -1 | 63* | -1 | 75* | . | .
COCCn1nnnc1C(C(C)C)N1CCOCC1 (stereo not given) | 1 | -3 | -21 | 0 | 12 | 8 | . | . | .
Cc1[nH]c2ccccc2c1C(=O)COC(=O)c1ccc([N+](=O)[O-])s1 | 38 | -5 | 74* | 18 | 56* | 18 | 78* | 85* | 87*
O=C(N/N=C/c1ccccc1)c1c(O)c2ccccc2[nH]c1=O | 38 | 19 | 7 | 124* | 55* | -4 | 65* | . | .
